Active and inactive are the calls of the source.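 How the source made its calls, unless noted: active means inhibition at or above 50% at 10 µM; inactive means inhibition below 50%.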

The nature of test [1]: inhibitors of TNFa-induced NFkB p65 translocation, primary screen, imaging, HUVEC, MLSMR starter and 10KST1 sets (AID 438;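 active means inhibition above 20% together with a positive visual image hit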;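 further: compound added about 3h40 before a 20 min TNFalpha stimulation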;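 on inhibition: signal is the nuclear over cytoplasmic p65 intensity ratio per well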). The settings on record: HUVEC TNFa-induced p65 nuclear translocation; cell count: measured here: nuclei count (cytotoxicity indicator), at 2.08 µM; inhibition: at 2 µM, stronger effect = higher value, 0% TNFa-plus-vehicle, 100% no-TNFa wells.
Test [2] can be described thus: reduction of polyQ htt aggregates in cells – imaging, exon1htt(103Q)mCFP cells, high-content imaging, primary screen (AID 483;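 active means visual image review flags a hit and inhibition of aggregation exceeds 20%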;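 further: compound exposure lasted 3 days before fixation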;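 on nuclei count: percent of the per-plate median nuclei count of sample wells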). The settings on record: exon1htt(103Q)mCFP cell line, aggregate imaging, at 2 µM; inhibition of aggregation: stronger effect = higher value; nuclei count: measured here: cell count, toxicity.
Test [3] is described as follows: endothelial E-selectin expression blockers – imaging, HUVEC, immunofluorescence, MLSMR starter and 10KST1 sets, primary screen (AID 487;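 active means visually confirmed hit in the image check and inhibition above 20%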;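 on inhibition: signal is fraction of cell area covered by stained E-selectin grains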;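 on nuclei count: 100% = median nuclei count of all wells on the same plate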). The settings on record: HUVEC TNFalpha-induced E-selectin immunofluorescence imaging, at 2 µM; inhibition: stronger effect = higher value; nuclei count: measured here: cell number, toxicity.
The target in test [4] is Voltage-gated potassium channel subunit beta-2 (Rattus norvegicus) (UniProt P62483). The experiment in a line: inhibitors of rat Kvbeta2 reductase activity – biochemical, NADPH fluorescence, primary screen (AID 622;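 active means fluorescence slope higher than the sample average by over 3 SD, cut at about -0.22 in these data, passing the limit was not always enough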;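 further: slope of raw intensity against log time taken from 70 to 1610 s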). The settings on record: recombinant KvBeta, 4-cyanobenzaldehyde reduction, at 10 µM, stronger effect = higher value.
Test [5] has the same target. The experiment in a line: enhancers of rat Kvbeta2 NADPH turnover – biochemical, NADPH fluorescence, primary screen (AID 623;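 active means NADPH fluorescence slope more negative than the mean of all samples by about 3 SD, 99.7% confidence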;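 further: fluorescence intensity change per second fitted from 20 to 320 s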). The following applies: Recombinant KvBeta, NADPH fluorescence decrease slope, 10 min; at 10 µM; stronger effect = lower value.
The target in test [6] is Alpha-2C adrenergic receptor (Homo sapiens) (UniProt P18825). Put plainly: compounds altering alpha2C-coupled GIRK flux – cell-based, HEK293 alpha2C/GIRK1/2, thallium flux, primary screen (AID 624;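 active means fluorescence slope after compound addition differing from the mean of all screened samples at 99.7% confidence, in either direction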;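 further: slope of fluorescence ratio to pre-addition baseline per second over 15 to 24 s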). The following applies: thallium flux BTC fluorescence, at 10 µM, actives lie on both sides.
Test [7] is described as follows: inhibitors of larval lipid processing in zebrafish, primary screen, whole organism, PED6 fluorescence, gall bladder and intestine (AID 686;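 active means a full or partial loss of lipid-probe fluorescence in the fish gall bladder, intestine or both, judged by eye; inactive means no fluorescence loss, or compound toxic to the fish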;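 further: larvae 5 to 7 days old with five fish per well; signal comes from phospholipase A2 cleavage of quenched PED6 carried via bile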). The settings on record: Zebrafish larvae PED6 lipid processing, fluorescence scoring; screened at 20 µM (by protocol). The method in brief: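 Incubation: overnight exposure of larvae to compound plus PED6 / Test system: live zebrafish larvae aged 5-7 days, whole organism / Amount: 5 larvae per well / Read-out basis: visual per-well fluorescence inhibition score / Signal: visual fluorescence microscopy scoring of gall bladder, gut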

Test [8] in a line: blockers of RIG-like receptor reporter activation – cell-based, Sendai virus stimulus, luciferase, 10K MLSCN set, TLR/RLR signaling modifier project, primary screen (AID 602276).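 Further: firefly luciferase from ISG56 promoter only with Renilla not read in this screen; 0% = Sendai virus plus DMSO and 100% = medium plus DMSO without virus.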 The settings on record: HEK293 RL24 IRF3 luciferase reporter, at 10 µM, stronger effect = higher value.
Test [9] is described as follows: TLR3 IRF3 reporter activation blockers – cell-based, poly I:C stimulus, luciferase, 10K MLSCN set, primary screen (AID 602277;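 active means inhibition of the reporter signal at or above 50%; inactive means inhibition below 50%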). The settings on record: HEK293-TLR3 RL24 IRF3 luciferase reporter, at 10 µM, stronger effect = higher value.

Voltage-gated potassium channel subunit beta-2 (Rattus norvegicus), sequence (P62483 whole entry, looked up): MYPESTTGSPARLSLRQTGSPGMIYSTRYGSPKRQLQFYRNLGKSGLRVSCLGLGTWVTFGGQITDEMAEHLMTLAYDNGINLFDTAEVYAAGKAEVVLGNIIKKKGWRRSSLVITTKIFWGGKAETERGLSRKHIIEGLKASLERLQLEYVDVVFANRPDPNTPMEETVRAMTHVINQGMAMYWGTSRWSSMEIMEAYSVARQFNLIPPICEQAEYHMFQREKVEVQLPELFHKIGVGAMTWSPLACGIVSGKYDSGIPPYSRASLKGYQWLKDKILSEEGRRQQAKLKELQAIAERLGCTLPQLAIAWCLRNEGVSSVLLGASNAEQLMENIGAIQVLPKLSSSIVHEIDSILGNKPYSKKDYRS
Alpha-2C adrenergic receptor (Homo sapiens), sequence (P18825 whole entry, looked up): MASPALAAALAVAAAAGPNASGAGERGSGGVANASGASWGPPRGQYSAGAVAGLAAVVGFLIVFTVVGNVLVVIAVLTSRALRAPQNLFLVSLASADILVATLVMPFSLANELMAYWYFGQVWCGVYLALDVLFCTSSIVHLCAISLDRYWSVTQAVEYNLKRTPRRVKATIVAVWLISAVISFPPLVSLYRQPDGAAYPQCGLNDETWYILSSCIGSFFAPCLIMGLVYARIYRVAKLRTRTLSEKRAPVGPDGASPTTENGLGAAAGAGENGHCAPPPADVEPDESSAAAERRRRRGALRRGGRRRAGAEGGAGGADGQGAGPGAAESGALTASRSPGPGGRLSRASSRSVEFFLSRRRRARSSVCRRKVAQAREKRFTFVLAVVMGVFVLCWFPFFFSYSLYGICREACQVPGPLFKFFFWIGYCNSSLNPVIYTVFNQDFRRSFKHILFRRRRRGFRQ

With `O=C(Nc1nnc(SCC(=O)N2CCCCC2)s1)C1CCCCC1`, the cell count in test [1] stood at 437. The inhibition was -3.4% (inactive) in test [1], -34.7% (inactive) in test [3], 9.52% (inactive) in test [8] and 13.5% (inactive) in test [9]. Further, the inhibition of aggregation in test [2] was 1.9% (inactive). Besides, the nuclei count was found to be 99.2% in test [2] and 118% in [3]. In test [4], the fluorescence slope was -0.346 (inactive). Further, the NADPH fluorescence slope in [5] is -3.5e-05 (inactive). Moreover, the slope in [6] is 0.00464 (inactive). Also, the compound was classed as inactive in test [7].
`CCOC(=O)CSc1nc2sc(C)c(C)c2c(=O)[nH]1`: the cell count in test [1] was 419. In addition, the inhibition was 1.6% (inactive) in test [1], -75.6% (inactive) in test [3], 8.58% (inactive) in test [8] and 9.53% (inactive) in test [9]. In addition, the inhibition of aggregation in test [2] is -20% (inactive). The nuclei count came to 104% in test [2] and 102% in test [3]. The fluorescence slope in [4] was -0.38 (inactive). Moreover, the NADPH fluorescence slope in test [5] is -5e-06 (inactive). Also, the slope in test [6] was 0.00685 (inactive). Further, in test [7], the outcome was inactive.
With `Cc1ccc(NC(=O)c2ccco2)c(NC(=O)CN2C(=O)c3ccccc3C2=O)c1`, in test [1], the cell count came to 402. For the same compound, the inhibition in test [1] was -7.3% (inactive); in test [3], -162% (inactive); in [8], 0.0738% (inactive); in [9], -0.596% (inactive). In test [2], the inhibition of aggregation was 6.5% (inactive). The nuclei count amounted to 90.3% in [2] and 155% in test [3]. Besides, in test [4], the fluorescence slope was -0.466 (inactive). The NADPH fluorescence slope in [5] is -1.3e-05 (inactive). The slope in test [6] is 0.00456 (inactive). The compound was classed as inactive in test [7].
For `COc1ccc(CNc2oc(-c3cccc4ccccc34)nc2C#N)cc1`, the cell count in test [1] was 570. The inhibition in test [1] was -3.4% (inactive); in [3], 56.8% (inactive); in test [8], 4.97% (inactive); in test [9], 7.07% (inactive). Besides, in [2], the inhibition of aggregation is 8.1% (inactive). Also, the nuclei count was 86.3% in [2] and 86.1% in [3]. Also, in test [4], the fluorescence slope is -0.183 (inactive). In test [5], the NADPH fluorescence slope was 6.8e-06 (inactive). Moreover, the slope in [6] was 0.00641 (inactive). The result in test [7] was inactive.
Consider `Cc1ccc(OCC(O)Cn2c(NCCc3ccccc3)nc3c2c(=O)[nH]c(=O)n3C)cc1` (configuration not stated), for which the cell count in [1] amounted to 421. The inhibition in test [1] is -1.8% (inactive); in test [3], -5.4% (inactive); in test [8], -0.0675% (inactive); in [9], 1.64% (inactive). Further, the inhibition of aggregation in test [2] is -12.3% (inactive). The values for the nuclei count in test [2] and in [3] were 107% and 113%, respectively. The fluorescence slope in [4] is -0.444 (inactive). Besides, the NADPH fluorescence slope in test [5] is 5.3e-06 (inactive). Further, the slope in [6] was 0.00534 (inactive). For the same compound, in test [7], the compound was classed as inactive.
Take `COC(=O)CCN(C(=O)c1ccc2c(c1)OCO2)c1ccccn1`: the cell count in [1] came to 730. Besides, the inhibition in [1] was 2.9% (inactive); in test [3], -0.1% (inactive); in test [8], 17.3% (inactive); in test [9] it was 18% (inactive). Also, in test [2], the inhibition of aggregation is -10.6% (inactive). The nuclei count in test [2] came to 98.2%; in test [3], 89.7%. Besides, the fluorescence slope in [4] is -0.4 (inactive). Also, in test [5], the NADPH fluorescence slope was -4.5e-06 (inactive). In addition, the slope in test [6] was 0.00511 (inactive). The call in test [7] was inactive.
On to `COC(=O)c1sccc1NC(=O)c1ccco1`, for which the cell count in test [1] stood at 474. Moreover, the inhibition was -11.9% (inactive) in test [1], 19.6% (inactive) in [3], 2.56% (inactive) in test [8] and -4.04% (inactive) in test [9]. Moreover, the inhibition of aggregation in test [2] is 8.2% (inactive). The nuclei count in test [2] amounted to 90.7%; in test [3], 89.7%. Moreover, the fluorescence slope in [4] is -0.44 (inactive). Moreover, in [5], the NADPH fluorescence slope is -3.5e-05 (inactive). The slope in test [6] is 0.00438 (inactive). Besides, in [7], the outcome is “active; weak signal in gallbladder only”.
`COc1ccc(S(=O)(=O)Nc2ccc(Cl)cn2)c(C)c1C`: the cell count in [1] is 482. For the same compound, the inhibition was -29.6% (inactive) in [1], -46.8% (inactive) in test [3], 11.2% (inactive) in test [8] and 1.09% (inactive) in test [9]. Moreover, the inhibition of aggregation in [2] was -3.5% (inactive). Moreover, the nuclei count in [2] turned out to be 62%; in test [3] it was 98.5%. The fluorescence slope in test [4] was -0.387 (inactive). Also, the NADPH fluorescence slope in test [5] is -4.6e-05 (inactive). In test [6], the slope is 0.00866 (inactive). Further, the compound was called inactive in test [7].
`CCCC(=O)Nc1ccc(C(=O)O)cc1NC(=O)CCC`: the cell count in [1] amounted to 442. Also, the inhibition in test [1] is -4.3% (inactive); in test [3] it was 39.4% (inactive); in test [8], 12.9% (inactive); in test [9], 15.5% (inactive). Besides, the inhibition of aggregation in test [2] was -9.3% (inactive). Further, the nuclei count in test [2] amounted to 104%; in test [3], 89.9%. The fluorescence slope in test [4] is -0.441 (inactive). The NADPH fluorescence slope in test [5] was -5e-05 (inactive). Further, the slope in [6] is 0.00422 (inactive). The call in [7] was inactive.
As for `CCc1ccc2[nH]c(=O)c(C(c3nnnn3CC3CCCO3)N3CCN4CCCC4C3)cc2c1` (configuration not stated), the cell count in test [1] worked out at 314. For the same compound, the inhibition in [1] was 12.3% (inactive); in [3], 13.9% (inactive); in test [8], 9.53% (inactive); in test [9], 4.74% (inactive). The inhibition of aggregation in test [2] was -16.9% (inactive). For the same compound, the nuclei count stood at 107% in [2] and 102% in test [3]. Moreover, the fluorescence slope in test [4] is -0.382 (inactive). For the same compound, in test [5], the NADPH fluorescence slope was -5.9e-05 (inactive). The slope in [6] is 0.00534 (inactive). The compound was classed as inactive in test [7].
For `CSc1ncc(Cl)c(C(=O)Nc2ccc(S(=O)(=O)N3CCOCC3)cc2)n1`, the cell count in test [1] is 288. Besides, the inhibition in [1] was -0.8% (inactive); in test [3], 2.7% (inactive); in test [8], 4.78% (inactive); in [9] it was 0.446% (inactive). Further, in test [2], the inhibition of aggregation was -8.6% (inactive). The figures for the nuclei count in [2] and in [3] were 101% and 131%, respectively. The fluorescence slope in [4] was -0.433 (inactive). Also, in test [5], the NADPH fluorescence slope is -5.7e-05 (inactive). For the same compound, in [6], the slope is 0.00479 (inactive). In test [7], the compound was called inactive.
